Measured values published in ChEMBL document CHEMBL4665666, “Discovery and characterization of trypanocidal cysteine protease inhibitors from the 'malaria box'” (Eur J Med Chem, 2019).
Active and inactive are the calls of the source. No cut-off for these calls is given here.

Legend:
cathepsin B = cathepsin B (Rattus norvegicus, UniProt P00787); assay: Inhibition of rat cathepsin B at 100 uM using Z-FR-AMC as substrate measured after 15 mins without preincubation by microplate reader based assay relative to control; conditions: probe Z-FR-AMC
Sequence of cathepsin B (P00787 whole entry): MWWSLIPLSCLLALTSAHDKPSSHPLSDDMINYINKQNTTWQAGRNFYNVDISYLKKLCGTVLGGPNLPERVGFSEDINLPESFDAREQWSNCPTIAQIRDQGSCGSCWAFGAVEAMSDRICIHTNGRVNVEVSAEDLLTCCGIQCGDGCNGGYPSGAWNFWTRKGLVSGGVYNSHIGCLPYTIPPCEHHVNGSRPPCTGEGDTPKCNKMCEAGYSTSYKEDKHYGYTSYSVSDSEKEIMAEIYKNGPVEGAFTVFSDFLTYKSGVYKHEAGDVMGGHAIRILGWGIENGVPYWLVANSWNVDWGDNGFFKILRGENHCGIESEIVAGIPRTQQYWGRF
Method in brief: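 Rat cathepsin B (20 nM) at 25°C in 100 mM sodium phosphate, 100 mM NaCl, 1 mM EDTA, 1 mM DTT, 0.01% CHAPS. Compound pre-incubated 0 or 5 min with enzyme; Z-FR-AMC 50 µM, ex 380/em 440 nm, monitored 15 min. Inhibition is versus 2% DMSO, with 1 µM E64 control. Two independent experiments in triplicate.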

[1] = molecular target: Rhodesain (Trypanosoma brucei rhodesiense) (UniProt Q95PM0); assay: Inhibition of recombinant Trypanosoma brucei rhodesain expressed in Pichia pastoris at 5 uM using Z-FR-AMC as substrate preincubated for 10 mins followed by substrate addition and measured at 12 sec interval for 5 mins by fluorimetric analysis relative to control; conditions: time 15.0 min
Sequence of Rhodesain (Trypanosoma brucei rhodesiense) (Q95PM0 1-450): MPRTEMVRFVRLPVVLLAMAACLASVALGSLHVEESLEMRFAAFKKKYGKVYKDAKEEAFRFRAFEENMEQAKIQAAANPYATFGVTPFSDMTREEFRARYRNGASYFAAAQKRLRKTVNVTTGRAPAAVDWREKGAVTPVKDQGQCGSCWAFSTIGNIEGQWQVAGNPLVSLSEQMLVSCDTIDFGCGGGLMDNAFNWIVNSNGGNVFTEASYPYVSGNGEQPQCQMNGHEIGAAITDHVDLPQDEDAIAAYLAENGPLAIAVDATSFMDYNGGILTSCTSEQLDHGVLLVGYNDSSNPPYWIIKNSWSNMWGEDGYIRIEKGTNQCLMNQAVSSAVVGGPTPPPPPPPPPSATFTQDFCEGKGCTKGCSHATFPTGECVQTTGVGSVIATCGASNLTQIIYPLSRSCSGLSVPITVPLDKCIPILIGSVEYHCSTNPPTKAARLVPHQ
Method in brief: (§1)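 Recombinant rhodesain or cruzain (1 nM) in 0.1 M sodium acetate pH 5.5, 0.01% Triton X-100, 1 mM β-mercaptoethanol. Compound at a single concentration, either without or after 10 min enzyme pre-incubation. Inhibition is relative to DMSO, with E-64 as positive control. Done in duplicate (primary screen) or triplicate.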

[2] = molecular target: Cruzipain (Trypanosoma cruzi) (UniProt P25779); assay: Inhibition of recombinant Trypanosoma cruzi cruzain at 100 uM preincubated for 10 mins in presence of 0.01% Triton X-100 relative to control
Sequence of Cruzipain (Trypanosoma cruzi) (P25779 123-467 limits assumed): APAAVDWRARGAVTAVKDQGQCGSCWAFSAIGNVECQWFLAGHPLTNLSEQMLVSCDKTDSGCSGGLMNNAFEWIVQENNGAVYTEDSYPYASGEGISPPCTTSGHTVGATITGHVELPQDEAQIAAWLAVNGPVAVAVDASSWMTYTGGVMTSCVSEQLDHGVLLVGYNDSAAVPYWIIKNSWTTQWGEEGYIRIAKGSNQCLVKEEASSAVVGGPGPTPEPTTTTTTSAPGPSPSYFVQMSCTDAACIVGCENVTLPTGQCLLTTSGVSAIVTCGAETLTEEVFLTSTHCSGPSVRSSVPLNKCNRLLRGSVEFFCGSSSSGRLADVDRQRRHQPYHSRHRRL
Method in brief: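 To test detergent sensitivity, cruzain was pre-incubated 10 min at room temperature with compound with no Triton X-100, 0.01% or 0.1% Triton X-100. Cleavage of Z-FR-AMC was then followed at pH 5.5 in acetate buffer. Percent inhibition was compared across detergent levels.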

Rhodesain [3] = molecular target: T1, Rhodesain (Trypanosoma brucei rhodesiense, UniProt Q95PM0); assay: Mixed inhibition of recombinant Trypanosoma brucei rhodesain expressed in Pichia pastoris by Lineweaver-Burk plot analysis
T1 sequence (Q95PM0 whole entry): as the sequence (Q95PM0 1-450) above
Method in brief: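 Rhodesain rates were measured at six or more Z-FR-AMC levels (0.3–20.0 µM) and five inhibitor levels, in pH 5.5 acetate buffer with 0.01% Triton X-100 and 1 mM β-mercaptoethanol. Read at 340/440 nm. Mechanism and Ki come from Michaelis–Menten nonlinear fits and Lineweaver–Burk linear regression.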

[4] = molecular target: Cruzipain (Trypanosoma cruzi) (UniProt P25779); assay: Inhibition of recombinant Trypanosoma cruzi cruzain at 5 uM using Z-FR-AMC as substrate preincubated for 10 mins followed by substrate addition and measured at 12 sec interval for 5 mins by fluorimetric analysis relative to control; conditions: time 15.0 min; method in brief: as §1
Rhodesain [5] = molecular target: T1, Rhodesain; assay: Inhibition of recombinant Trypanosoma brucei rhodesain expressed in Pichia pastoris using Z-FR-AMC as substrate preincubated for 10 mins followed by substrate addition and measured at 12 sec interval for 5 mins by fluorimetric analysis
Method in brief: (§2)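 Rhodesain (1 nM) with Z-FR-AMC (2.5 µM) in 0.1 M sodium acetate pH 5.5, 0.01% Triton X-100, 1 mM β-mercaptoethanol, with or without 10 min enzyme-compound pre-incubation. Fluorescence read at 340/440 nm. IC50 by four-parameter nonlinear regression from at least six concentrations in triplicate, with at least two independent runs. Mean ± SEM reported.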

Cruzipain [6] = molecular target: T2, Cruzipain (Trypanosoma cruzi, UniProt P25779); assay: Inhibition of recombinant Trypanosoma cruzi cruzain using Z-FR-AMC as substrate preincubated for 10 mins followed by substrate addition and measured at 12 sec interval for 5 mins by fluorimetric analysis
T2 sequence (P25779 whole entry): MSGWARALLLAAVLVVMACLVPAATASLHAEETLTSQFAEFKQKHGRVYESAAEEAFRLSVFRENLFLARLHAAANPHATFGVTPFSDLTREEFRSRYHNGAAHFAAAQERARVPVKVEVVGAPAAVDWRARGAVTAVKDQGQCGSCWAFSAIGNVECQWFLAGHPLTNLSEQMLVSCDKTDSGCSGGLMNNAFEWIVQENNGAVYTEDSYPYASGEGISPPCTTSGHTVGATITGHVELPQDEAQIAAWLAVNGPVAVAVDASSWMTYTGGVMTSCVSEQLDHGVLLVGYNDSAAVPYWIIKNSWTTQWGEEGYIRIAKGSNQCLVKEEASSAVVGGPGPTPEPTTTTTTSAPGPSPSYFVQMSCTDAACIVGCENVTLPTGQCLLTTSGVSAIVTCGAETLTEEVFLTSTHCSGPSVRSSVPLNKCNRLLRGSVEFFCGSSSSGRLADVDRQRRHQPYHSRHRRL
Method in brief: (§3)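 Cruzain (recombinant, 1 nM) in 0.1 M sodium acetate pH 5.5 with 0.01% Triton X-100 and 1 mM β-mercaptoethanol; Z-FR-AMC 2.5 µM, read at 340/440 nm every 12 s for 5 min, with or without 10 min enzyme–compound pre-incubation. […] For mechanism and Ki, 0.3–20.0 µM substrate and five inhibitor levels were used, with Lineweaver-Burk plots.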

Trypanosoma cruzi [7] = assay: Trypanocidal activity against Trypanosoma cruzi Y strain trypomastigotes infected in C57BL/6 mouse peritoneal macrophage assessed as reduction in number of trypomastigotes release and measured after day 3 to day 11 post-infection by Neubauer chamber method; assay type: functional, organism-based; conditions: time 11.0 day
Method in brief: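 Thioglycolate-elicited peritoneal macrophages from female C57BL/6 mice, 2 × 10^5/well, infected 2 h at 37°C with Y strain trypomastigotes at 5:1 (parasite:cell) and washed. They were then held with compound (3.125–50 µM) or IFN-γ 100 ng/mL. Trypomastigotes released into the supernatant were counted in a Neubauer chamber at several days after infection. Three independent experiments, each in triplicate.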

Trypanosoma cruzi [8] = assay: Trypanocidal activity against Trypanosoma cruzi Y strain trypomastigotes pretreated with compound at 3.125 uM infected in macrophage assessed as reduction in number of trypomastigotes release measured after 7 days by Neubauer chamber method; assay type: functional, Peritoneal macrophage; design: scale not given: the % may be the effect or the level left; conditions: time 7 day
Method in brief: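 Y strain trypomastigotes (1×10^6/mL) were incubated 1 h at 37°C in RPMIc with compound at 3.125 µM or medium alone. They were then pelleted, recounted and used to infect C57BL/6 peritoneal macrophages at 5:1 (parasite:cell) for 2 h. Trypomastigotes released into the supernatant were counted in a Neubauer chamber at 5, 7, 9 and 11 days. Three independent experiments, each in triplicate.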

[9] = system: Trypanosoma brucei brucei; assay: Trypanocidal activity against Trypanosoma brucei brucei Squib 427 assessed as reduction in parasite viability; assay type: functional, organism-based
Peritoneal macrophage [10] = assay: Effect on nitric oxide production in Trypanosoma cruzi Y strain trypomastigotes infected in C57BL/6 mouse peritoneal macrophage measured after 11 days by Griess reagent based assay; assay type: functional, tissue-based; conditions: time 11.0 day
Method in brief: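 Peritoneal macrophages from C57BL/6 mice, infected with T. cruzi Y trypomastigotes at 5:1 for 2 h and/or stimulated with compound or IFN-γ. Supernatant taken 11 days later and mixed with Griess reagent for 10 min. Absorbance read at 540 nm to give nitrite. Three independent experiments in triplicate.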

Peritoneal macrophage [11] = assay: Cytotoxicity against C57BL/6 mouse peritoneal macrophages assessed as reduction in cell viability at 3.125 uM measured after 24 hrs by LDH release assay; assay type: cell-based
Method in brief: (§4)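 Thioglycolate-elicited peritoneal macrophages from female C57BL/6 mice, 2 × 10^5/well, infected or not with T. cruzi Y trypomastigotes (5:1, 2 h). Either the cells got 3.125–50 µM compound or IFN-γ 100 ng/mL, or the parasites were pre-treated 1 h at 3.125 µM. LDH in supernatant measured at 24 h. Three experiments in triplicate.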

Cruzipain [12] = molecular target: T2, Cruzipain; assay: Competitive inhibition of recombinant Trypanosoma cruzi cruzain by Lineweaver-Burk plot analysis; method in brief: as §3
Peritoneal macrophage [13] = assay: Cytotoxicity against C57BL/6 mouse peritoneal macrophage cells infected with 3.125 uM compound pretreated trypomastigotes and measured after 24 hrs by LDH release assay; assay type: cell-based; method in brief: as §4
Rhodesain [14] = molecular target: T1, Rhodesain; assay: Inhibition of recombinant Trypanosoma brucei rhodesain expressed in Pichia pastoris using Z-FR-AMC as substrate and measured at 12 sec interval for 5 mins without preincubation by fluorimetric analysis; method in brief: as §2

Compound | inhibition at 0.25 h, 100 µM (cathepsin B) | inhibition [1] | inhibition [2] | Ki (Rhodesain [3]) | inhibition [4] | IC50 (Rhodesain [5]) | IC50 (Cruzipain [6]) | Activity (Trypanosoma cruzi [7]) | Activity (Trypanosoma cruzi [8]) | IC50 [9] | Activity (Peritoneal macrophage [10]) | Activity (Peritoneal macrophage [11]) | Ki (Cruzipain [12]) | Activity (Peritoneal macrophage [13]) | IC50 (Rhodesain [14])
Cn1c(=O)n(C)c2cc(CNCCNc3ccnc4cc(Cl)ccc34)ccc21 | 9.9% | 81.4% | 74.8% | 10 µM | 79.7% | 38 µM | 51 µM | – | – | – | – | – | – | – | –
Cl.Cl.Clc1cc(Br)ccc1-c1ccc(CNCC2CCNCC2)o1 | 1.3% | 49.6% | 67.1% | – | 56.7% | – | – | Dose-dependent effect | 60% | 0.1 µM | inactive | Non-Toxic | 3 µM | 30% | 53 µM
